In ChEMBL document CHEMBL1126202, “Dual-action penems and carbapenems” (J Med Chem, 1992):

Tests used:
Staphylococcus aureus [1] = experiment: In vitro antibacterial activity against Staphylococcus aureus 67(methicillin resistant); type: functional
Outline: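 MIC by agar dilution on Mueller-Hinton agar. Compounds were serially 2-fold diluted in water, final 128 to 0.0156 μg/mL in agar. Inoculum: overnight broth culture diluted 100-fold, applied with a Steers replicator.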

Clostridioides difficile = experiment: In vitro antibacterial activity against Clostridium difficile 701; type: functional
Enterobacter cloacae = experiment: In vitro antibacterial activity against enterobacter cloacae P99 (constitutive beta-lactamase producer); type: functional
Outline: (§1)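 MIC was determined by agar dilution on Mueller-Hinton agar. Serial 2-fold aqueous dilutions were diluted 10-fold in agar to give final concentrations of 128 to 0.0156 μg/mL. Plates were inoculated by Steers replicator with overnight broth cultures diluted 100-fold.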

Streptococcus pyogenes = experiment: In vitro antibacterial activity against Streptococcus pyogenes 4; type: functional
Outline: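 Streptococcal MICs were determined by agar dilution on brain heart infusion agar supplemented with 20 units/mL bovine liver catalase. Final concentrations were 128 to 0.0156 μg/mL from 2-fold dilutions. Inocula were overnight broth cultures diluted 100-fold, applied by Steers replicator.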

Proteus mirabilis = experiment: In vitro antibacterial activity against Proteus mirabilis 90; type: functional
Outline: (§2)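 Proteus MICs were determined by agar dilution on Mueller-Hinton agar containing 3% agar. Serial 2-fold dilutions gave final concentrations of 128 to 0.0156 μg/mL. Plates were replicator-inoculated with 100-fold-diluted overnight broth cultures.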

Clostridium perfringens = experiment: In vitro antibacterial activity against Clostridium perfringens 13424; type: functional
Outline: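 MIC by broth dilution in microtiter plates, run in an oxygen-free hydrogen–carbon dioxide atmosphere. Medium: Schaedler's broth with coenzyme I and hemin added.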

Pseudomonas aeruginosa = experiment: In vitro antibacterial activity against Pseudomonas aeruginosa 8780; type: functional; outline: as §1
[2] = molecular target: T1, Peptidoglycan D,D-transpeptidase MrdA (Escherichia coli K-12) (UniProt P0AD65); experiment: Concentration inhibiting [14C]- Penicillin G binding to Escherichia coli UB1005 PBP2 (penicillin binding protein) 66 kDa
T1 sequence (whole entry): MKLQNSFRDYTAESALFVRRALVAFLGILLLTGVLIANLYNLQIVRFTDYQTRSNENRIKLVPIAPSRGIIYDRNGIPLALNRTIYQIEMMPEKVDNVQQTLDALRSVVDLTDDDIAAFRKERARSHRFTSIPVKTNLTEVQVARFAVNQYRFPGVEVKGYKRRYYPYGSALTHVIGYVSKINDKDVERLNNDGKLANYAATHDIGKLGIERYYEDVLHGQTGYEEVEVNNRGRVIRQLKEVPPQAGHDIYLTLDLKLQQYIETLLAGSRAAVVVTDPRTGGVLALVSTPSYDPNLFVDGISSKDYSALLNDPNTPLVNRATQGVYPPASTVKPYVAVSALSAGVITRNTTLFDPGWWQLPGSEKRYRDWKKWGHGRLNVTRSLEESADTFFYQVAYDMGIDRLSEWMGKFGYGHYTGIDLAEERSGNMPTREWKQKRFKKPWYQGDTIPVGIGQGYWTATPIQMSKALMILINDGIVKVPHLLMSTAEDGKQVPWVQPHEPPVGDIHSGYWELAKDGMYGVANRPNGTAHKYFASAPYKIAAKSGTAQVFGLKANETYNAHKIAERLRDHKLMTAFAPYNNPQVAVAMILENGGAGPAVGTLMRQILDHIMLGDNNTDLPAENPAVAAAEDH
Outline: (§3)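 Solubilized membranes from sonicated E. coli UB1005 were used as the PBP source. Inhibition of [14C]penicillin G binding to the PBPs was measured.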

Bacteroides fragilis = experiment: In vitro antibacterial activity against bacteroides fragilis S2; type: functional
Outline: (§4)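 Anaerobic MIC, run in microtiter plates in Schaedler's broth supplemented with coenzyme I and hemin. Incubated in an oxygen-free hydrogen–carbon dioxide atmosphere.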

Escherichia coli [3] = experiment: In vitro antibacterial activity against Escherichia coli 257; type: functional
[4] = test system: Bacteroides thetaiotaomicron; experiment: In vitro antibacterial activity against Bacteroides thetaiotaomicron 62B; type: functional
Outline: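 Anaerobic MICs were determined in microtiter plates in Schaedler's broth supplemented with coenzyme I and hemin. Incubation was under an oxygen-free hydrogen-carbon dioxide atmosphere.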

Escherichia coli [5] = experiment: Concentration inhibiting [14C]- Penicillin G binding to Escherichia coli UB1005 PBP4 (penicillin binding protein) 49 kDa; type: functional; outline: as §3
Escherichia coli [6] = experiment: In vitro antibacterial activity against Escherichia coli 25922; type: functional; outline: as §1
Hathewaya histolytica = experiment: In vitro antibacterial activity against clostridium histolyticum 503-86; type: functional; outline: as §4
Escherichia coli [7] = experiment: In vitro antibacterial activity against Escherichia coli TEM-1 (constitutive beta-lactamase producer); type: functional; outline: as §1
Staphylococcus aureus [8] = experiment: In vitro antibacterial activity against staphylococcus aureus smith; type: functional; outline: as §1
Klebsiella pneumoniae = experiment: In vitro antibacterial activity against klebsiella pneumoniae A; type: functional
Outline: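 Agar-dilution MIC on Mueller-Hinton agar. Serial 2-fold dilutions were made in water, giving final agar concentrations of 128 to 0.0156 μg/mL. Inoculum was an overnight broth culture diluted 100-fold, applied with a multipoint replicator.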

Proteus vulgaris = experiment: In vitro antibacterial activity against proteus vulgaris ATCC 6380 (constitutive beta-lactamase producer); type: functional; outline: as §2
Escherichia coli [9] = experiment: In vitro antibacterial activity against Escherichia coli UB1005 (nalidixic acid-resistant strain); type: functional; outline: as §1
[10] = molecular target: T2, Penicillin-binding protein 2b (Staphylococcus aureus) (UniProt Q9XDB3); experiment: Concentration inhibiting [14C]- Penicillin G binding to Staphylococcus aureus ATCC 29213 Penicillin binding protein 3, 75 kDa
T2 sequence (whole entry): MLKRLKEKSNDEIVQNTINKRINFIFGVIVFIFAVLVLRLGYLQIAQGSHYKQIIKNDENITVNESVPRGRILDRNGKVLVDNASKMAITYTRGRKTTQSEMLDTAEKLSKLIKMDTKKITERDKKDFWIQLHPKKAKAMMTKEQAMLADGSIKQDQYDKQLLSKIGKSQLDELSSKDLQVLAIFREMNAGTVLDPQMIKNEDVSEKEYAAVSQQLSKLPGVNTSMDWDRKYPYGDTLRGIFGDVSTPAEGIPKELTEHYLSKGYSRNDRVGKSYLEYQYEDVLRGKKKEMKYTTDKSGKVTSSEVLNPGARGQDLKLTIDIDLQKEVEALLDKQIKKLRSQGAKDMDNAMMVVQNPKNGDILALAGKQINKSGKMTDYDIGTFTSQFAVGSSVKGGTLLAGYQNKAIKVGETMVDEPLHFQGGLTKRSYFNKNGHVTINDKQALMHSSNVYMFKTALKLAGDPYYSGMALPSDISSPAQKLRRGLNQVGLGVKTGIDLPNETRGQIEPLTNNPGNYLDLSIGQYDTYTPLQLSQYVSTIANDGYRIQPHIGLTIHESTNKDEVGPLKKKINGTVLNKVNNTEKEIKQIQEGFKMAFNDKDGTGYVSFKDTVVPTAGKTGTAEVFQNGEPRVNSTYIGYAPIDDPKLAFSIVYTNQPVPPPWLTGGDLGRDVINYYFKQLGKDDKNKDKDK

SMILES: C[C@@H](O)[C@H]1C(=O)N2C(C(=O)[O-])=C(COC(=O)N3CCN(c4cc5c(cc4F)c(=O)c(C(=O)O)cn5C4CC4)CC3)S[C@H]12.[Na+]
- MIC (Staphylococcus aureus [1]): 4 µg/mL
- MIC (Clostridioides difficile): 8 µg/mL
- MIC (Enterobacter cloacae): 0.0625 µg/mL
- MIC (Streptococcus pyogenes): 0.0313 µg/mL
- MIC (Proteus mirabilis): 1 µg/mL
- MIC (Clostridium perfringens): 0.25 µg/mL
- MIC (Pseudomonas aeruginosa): 2 µg/mL
- IC90 [2]: 30 µg/mL
- MIC (Bacteroides fragilis): 16 µg/mL
- MIC (Escherichia coli [3]): 0.0625 µg/mL
- MIC [4]: 16 µg/mL
- IC90 (Escherichia coli [5]): > 100 µg/mL
- MIC (Escherichia coli [6]): 0.06 µg/mL
- MIC (Hathewaya histolytica): 0.25 µg/mL
- MIC (Escherichia coli [7]): 0.0625 µg/mL
- MIC (Staphylococcus aureus [8]): 0.125 µg/mL
- MIC (Klebsiella pneumoniae): 0.25 µg/mL
- MIC (Proteus vulgaris): 0.0625 µg/mL
- MIC (Escherichia coli [9]): 4 µg/mL

SMILES: C[C@@H](O)[C@H]1C(=O)N2C(C(=O)[O-])=C(CO)S[C@H]12.[Na+]
- MIC (Staphylococcus aureus [1]): > 64 µg/mL
- MIC (Clostridioides difficile): 2 µg/mL
- MIC (Streptococcus pyogenes): 0.125 µg/mL
- MIC (Proteus mirabilis): 8 µg/mL
- MIC (Clostridium perfringens): 0.5 µg/mL
- MIC (Pseudomonas aeruginosa): 64 µg/mL
- IC90 [10]: 10 µg/mL
- IC90 [2]: 30 µg/mL
- MIC (Escherichia coli [3]): 4 µg/mL
- MIC [4]: 0.125 µg/mL
- IC90 (Escherichia coli [5]): > 100 µg/mL
- MIC (Escherichia coli [7]): 4 µg/mL
- MIC (Staphylococcus aureus [8]): 0.25 µg/mL

SMILES: C[C@@H](O)[C@H]1C(=O)N2C(C(=O)[O-])=C(COC(=O)c3cn(CCF)c4c(F)c(N5CCN(C)CC5)c(F)cc4c3=O)S[C@H]12.[Na+]
- MIC (Staphylococcus aureus [1]): 1 µg/mL
- MIC (Clostridioides difficile): 1 µg/mL
- MIC (Enterobacter cloacae): 0.5 µg/mL
- MIC (Streptococcus pyogenes): < 0.0156 µg/mL
- MIC (Proteus mirabilis): 1 µg/mL
- MIC (Clostridium perfringens): < 0.125 µg/mL
- MIC (Pseudomonas aeruginosa): 16 µg/mL
- IC90 [10]: 0.5 µg/mL
- IC90 [2]: 10 µg/mL
- MIC (Bacteroides fragilis): < 0.125 µg/mL
- MIC (Escherichia coli [3]): 0.25 µg/mL
- MIC [4]: 4 µg/mL
- IC90 (Escherichia coli [5]): > 100 µg/mL
- MIC (Escherichia coli [6]): 0.25 µg/mL
- MIC (Hathewaya histolytica): < 0.125 µg/mL
- MIC (Escherichia coli [7]): 0.5 µg/mL
- MIC (Staphylococcus aureus [8]): 0.125 µg/mL
- MIC (Klebsiella pneumoniae): 0.5 µg/mL
- MIC (Proteus vulgaris): 0.25 µg/mL
- MIC (Escherichia coli [9]): 2 µg/mL
